Source: PubChem (several laboratories)
A selection: hits, their analogues and other compounds. The true share with any hit is near 9.3%.
Ecoli tolC: E. coli tolC mutant growth inhibition; E. coli BW25113 tolC mutant growth, OD615; growth inhibition, % at 10 µM (by protocol); 2.2% of 65,000 active;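 active = growth inhibition at or above a cutoff equal to the mean over every tested compound plus 3 SD, cut at about 60% in these data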;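 also: growth measured after 20 h incubation at 37 °C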
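test system = E. coli BW25113 ΔtolC::kan bacteria | medium = LB with kanamycin 50 µg/mL | signal = OD at 615 nm | schedule = 37 °C, 20 h exposure | evaluation = % inhibition of E. coli growth | compound dosing = one dose of 10 µM final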
PostGolgi yeast: growth inhibition of a yeast mutant, post-Golgi transport screen; inhibition, % at 10 µM; 0.9% of 98,000 active; post-Golgi transport phenotypic cell assay;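 also: yeast cells grown in 1536-well plates; yeast grown about 18 h at 30C before absorbance read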
Ecoli WT expand: E. coli BW25113 growth inhibition, expanded screen; growth inhibition, % at 100 µM; OD600 absorbance; 0.15% of 98,000 active; AID 710;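 active = growth inhibition above about 50% at one test dose, limit read from the data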;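 also: growth measured after 20 h incubation at 37 °C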
hDAT+cocaine: changed human dopamine transporter uptake under cocaine IC80 | LLC-PK1 hDAT cells, [14C]-dopamine uptake with cocaine IC80; actives deviate in either direction | Q01959 | 1.3% of 110,000 active | AID 449768 | B-score at 10 µM;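 active = Z score or B-score, a plate-position-corrected score, falls beyond the plate's 99.7% confidence bounds, in either direction; inactive = both scores lie inside the 99.7% bounds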
Target sequence (Q01959 whole entry, looked up): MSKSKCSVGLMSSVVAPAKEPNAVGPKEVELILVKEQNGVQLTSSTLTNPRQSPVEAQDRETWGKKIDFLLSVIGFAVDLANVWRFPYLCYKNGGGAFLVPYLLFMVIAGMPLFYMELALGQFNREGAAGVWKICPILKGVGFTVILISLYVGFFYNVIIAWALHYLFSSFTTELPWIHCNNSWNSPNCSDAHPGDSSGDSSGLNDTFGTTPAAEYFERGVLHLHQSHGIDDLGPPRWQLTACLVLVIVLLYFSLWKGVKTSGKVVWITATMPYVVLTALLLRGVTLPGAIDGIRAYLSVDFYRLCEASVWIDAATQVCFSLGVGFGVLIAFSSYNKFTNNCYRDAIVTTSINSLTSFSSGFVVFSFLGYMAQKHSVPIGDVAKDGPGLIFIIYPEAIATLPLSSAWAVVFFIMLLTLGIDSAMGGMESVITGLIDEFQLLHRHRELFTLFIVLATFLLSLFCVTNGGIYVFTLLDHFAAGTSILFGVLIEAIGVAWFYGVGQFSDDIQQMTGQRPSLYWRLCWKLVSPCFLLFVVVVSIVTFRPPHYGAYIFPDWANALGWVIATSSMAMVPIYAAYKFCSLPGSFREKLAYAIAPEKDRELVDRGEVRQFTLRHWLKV
D1 allo mod: allosteric modulators of human D1 dopamine receptor. 5.9% of 58,000 active. HEK293 D1, CRE-luciferase, dopamine EC30 potentiation; actives deviate in either direction. B-score at 10 µM. P21728;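 active = luminescence count or its row- and column-corrected plate score outside the 99.7% band of the plate's sample wells, on either side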
PostGolgi ctrl: inhibits growth of the yeast control strain | efflux-deficient yeast background strain, growth absorbance A615, 16 h | inhibition, % at 10 µM | 5% of 98,000 active
Of the large screens only hits and unclear results are named; the others gave an inactive call. Rule as the data show it, unless noted: active = inhibition above about 30%; inactive = the rest.

CC(C)N(Cc1nc(-c2ccc(Cl)cc2)no1)C(=O)c1cccs1	Ecoli tolC 68.2
O=C(CCCC(=O)N(CC(=O)NC1CCCC1)Cc1ccc2c(c1)OCO2)Nc1ccccn1	none
Cn1nnnc1SCC(=O)N1CCN(c2ccc(Cl)cc2)CC1	none (no result: hDAT+cocaine)
COc1ccc(C(=O)n2c(-c3ccco3)nc3ccccc32)cc1	Ecoli tolC 64, PostGolgi ctrl 33
Nc1ncnc2c1ncn2[C@@H]1O[C@H](CO)C[C@@H]1O	none (no result: Ecoli tolC, PostGolgi yeast, Ecoli WT expand, D1 allo mod, PostGolgi ctrl)
Nc1nnc(SCc2ccc(F)cc2)n1-c1ccccc1	none (no result: Ecoli tolC, PostGolgi yeast, Ecoli WT expand, D1 allo mod, PostGolgi ctrl)
N#Cc1c(N)sc(=S)c2c1CCN(Cc1ccccc1)C2	none
Cc1cccc2c1NC(C)CC2C (configuration not stated)	none (no result: D1 allo mod)
CCOC(=O)Cc1csc(NC(=O)c2csc3c2CCCC3)n1	Ecoli tolC 64
COc1cc(C2C(C(=O)c3ccc(C)o3)=C(O)C(=O)N2c2cc(C)on2)cc(Br)c1O (configuration not stated)	Ecoli tolC 65.4
CCCCN(C(=O)CSc1nnc(Nc2ccc(C)c(C)c2)s1)c1c(N)n(Cc2ccccc2)c(=O)[nH]c1=O	PostGolgi ctrl 37 (no result: Ecoli tolC, D1 allo mod)
c1ccc2[nH]c(CN3CCCCC3)nc2c1	none (no result: Ecoli tolC, D1 allo mod)
Cc1ccc(NC(=O)N2C(=O)C3(OCCO3)c3ccccc32)cc1	none
N=c1n(CCN2CCOCC2)c2ccccc2n1CC(=O)c1ccc(Cl)c(Cl)c1	Ecoli tolC 80
O=S(=O)(c1ccc(Cl)cc1)c1snnc1-c1ccccc1	PostGolgi ctrl 34 (no result: Ecoli tolC, D1 allo mod)
CCOn1c(=O)c(-c2cccs2)[n+]([O-])c2ccccc21	PostGolgi ctrl 41.5 (no result: Ecoli tolC, D1 allo mod)
O=C(N/C=N/OCc1ccc(Cl)cc1Cl)NOCc1ncc(C(F)(F)F)cc1Cl	PostGolgi ctrl 34 (no result: Ecoli tolC, D1 allo mod)
Cc1ccc(NC2=NCC(=O)N2C2CCCC2)c(C)c1	none (no result: Ecoli tolC, PostGolgi yeast, Ecoli WT expand, D1 allo mod, PostGolgi ctrl)
COc1ccc(OC)c(C2C(C(=O)c3cc4ccccc4o3)=C(O)C(=O)N2c2cc(C)on2)c1 (configuration not stated)	hDAT+cocaine 3.76
Cc1nc(SCc2nc3ccccc3[nH]2)c2oc3ccccc3c2n1	PostGolgi ctrl 37.6
CCC(=O)c1ccc(N2CCN(C(=O)COc3ccc(F)cc3)CC2)c(F)c1	PostGolgi ctrl 31
CCCOc1nc2c(c(=O)n(C)c(=O)n2C)n1Cc1cccc2ccccc12	Ecoli tolC 64.9, PostGolgi ctrl 37.4
CCOC(=O)Nc1ccc2c(C)cc(=O)oc2c1	PostGolgi ctrl 33
COCCCNC(=O)CN(c1ccc(OC)cc1)S(=O)(=O)c1ccc(NC(C)=O)cc1	none
Cc1ccc(C)n1-n1c(C)nc2scc(-c3ccccc3)c2c1=O	none (no result: Ecoli tolC, D1 allo mod)
CCc1ccc(-c2cc(C(=O)Nc3c(C)n(C)n(-c4ccccc4)c3=O)c3ccccc3n2)s1	none (no result: Ecoli tolC, D1 allo mod)
Cc1ccc(C2NC(=O)c3c(sc4c3CCN(C)C4)N2)o1 (configuration not stated)	PostGolgi yeast 32
O=c1[nH]nc(Cc2ccc(Cl)cc2Cl)c2ccccc12	PostGolgi ctrl 47 (no result: Ecoli tolC, D1 allo mod)
O=C(O)CSc1nnc(-c2cccnc2)n1Cc1ccccc1	hDAT+cocaine -7
O=C(Nc1ccccc1)c1ccn[nH]1	none (no result: Ecoli tolC, D1 allo mod)
Cc1cccc(NC(=O)Cn2nnc(-c3cccs3)n2)c1C	none
CCCCNC(=O)CSc1nnc(-c2c[nH]c3ccccc23)n1CC1CCCO1 (configuration not stated)	none (no result: Ecoli tolC, D1 allo mod)
COc1ccccc1-c1nnc(NC(=O)c2ccc(S(=O)(=O)N(C)C)cc2)o1	Ecoli tolC 96.0
COc1ccc(C2N(c3cc(Cl)ccc3OC)C(=O)C3CCCN32)cc1OC (configuration not stated)	none
Cc1c(CCO)c(=O)n(-c2ccccc2)n1S(=O)(=O)c1ccc(Cl)cc1	none (no result: Ecoli tolC, D1 allo mod)
C/C(N)=C(/C#N)C(=O)CSc1nc2ccc(C)cc2[nH]1	D1 allo mod -2.59
Cc1cc(N2CCOCC2)nc(SCc2ccc(Cl)cc2Cl)n1	PostGolgi ctrl 41.6 (no result: Ecoli tolC, D1 allo mod)
Cc1ccc(Cn2nnc3c(=O)[nH]c(C4CCN(S(=O)(=O)c5ccccc5)CC4)nc32)cc1	hDAT+cocaine 2.88
Cc1cc(C)n(-c2cc(N3CCN(C(=O)c4ccccc4C)CC3)ccc2[N+](=O)[O-])n1	none (no result: Ecoli tolC, PostGolgi yeast, Ecoli WT expand, D1 allo mod, PostGolgi ctrl)
N#Cc1ccc(CSc2nnc(-c3cccs3)n2-c2ccccc2)cc1	Ecoli tolC 74, PostGolgi ctrl 43
COc1ccccc1OCc1ccc(C(=O)n2nc(C)c(Cl)c2C)o1	PostGolgi ctrl 33
CCOCCCNC(=O)C1CCN(C(=O)N(C)C)CC1	PostGolgi yeast 43
O=C(c1n[nH]c2ccccc12)N1CCN(S(=O)(=O)c2ccc3ccccc3c2)CC1	PostGolgi ctrl 56
COc1ccccc1/C=C1\S/C(=N/NC(=O)c2cccc(Br)c2)NC1=O	none (no result: Ecoli tolC, D1 allo mod)
CCN(CC)C(=O)C(=O)N/N=C/c1ccc(Br)cc1	none (no result: Ecoli tolC, D1 allo mod)
CCN(CC)CC(C)OC(=O)COc1ccc(OC)cc1 (configuration not stated)	none (no result: Ecoli tolC, PostGolgi yeast, Ecoli WT expand, D1 allo mod, PostGolgi ctrl)
CCc1nnc2sc(-c3cc(-c4ccccc4)nc4ccccc34)nn12	PostGolgi ctrl 34
CN(Cc1ccccc1)C(=O)[C@H]1CCC(=O)N1Cc1ccco1	none (no result: Ecoli tolC, D1 allo mod)
CCOc1ccc(C2C(C#N)=C(N)SC(N)=C2C#N)c(OCC)c1	none
CC1CCN(C(=O)Cn2c(=O)n(Cc3ccc4c(c3)OCO4)c(=O)c3ccccc32)CC1	none (no result: D1 allo mod)
Cc1ccc(C(=O)NCCc2csc(C)n2)cc1	hDAT+cocaine 2.6 (no result: Ecoli tolC, D1 allo mod, PostGolgi ctrl)
C/C(NCCN1CCOCC1)=C(\C#N)C(N)=O	none (no result: PostGolgi yeast, Ecoli WT expand, PostGolgi ctrl)
CC1=Nn2c(nnc2-c2cccs2)SC1	hDAT+cocaine -3.35 (no result: Ecoli tolC, D1 allo mod)
CC(C)N(Cc1nc(-c2ccccc2)no1)C(=O)c1ccc(Cl)cc1	Ecoli tolC 68.2
Cc1nc(Nc2ncc3c(n2)CCCC3=O)nc2ccccc12	none (no result: PostGolgi yeast, Ecoli WT expand, hDAT+cocaine, D1 allo mod, PostGolgi ctrl)
CC1(C)COCN1S(=O)(=O)c1ccc(C(=O)Nc2nnc(-c3ccc(Cl)s3)o2)cc1	Ecoli tolC 99 (no result: hDAT+cocaine)
Cc1ccc(C)c(S(=O)(=O)NC(C)C(=O)Nc2ccc(-c3nc4ccccc4s3)cc2)c1 (configuration not stated)	PostGolgi ctrl 33 (no result: Ecoli tolC, D1 allo mod)
Nc1nnc(C(c2ccccc2)c2ccccc2)s1	none (no result: Ecoli tolC, D1 allo mod)
COC(=O)c1cc(CSc2nc3ccc(C)cc3[nH]2)oc1C	Ecoli tolC 73.2 (no result: PostGolgi yeast, Ecoli WT expand, D1 allo mod, PostGolgi ctrl)
COCCn1c(Cc2ccccc2)nnc1SCC(=O)Nc1cc(C)on1	PostGolgi ctrl 43 (no result: D1 allo mod)
CC1=C(C#N)C(=O)N(C)C(C)(C)C1	none
O=C(CSc1n[nH]c(-c2ccc(S(=O)(=O)NC3CCCCC3)cc2)n1)N1CCCC1	PostGolgi ctrl 32.0
COc1cccc(C(=O)Nc2ccc(-c3nc4ccccc4o3)c(O)c2)c1	none
